The source of these data is ChEMBL document CHEMBL4017508, “Design, Synthesis, and Biological Evaluation of Novel Type I1/2 p38α MAP Kinase Inhibitors with Excellent Selectivity, High Potency, and Prolonged Target Residence Time by Interfering with the R-Spine” (J Med Chem, 2017).

Tested on in one series: not listed separately
The series can be described thus: Metabolic stability in rat liver microsomes after 180 mins in presence of NADPH by LC-MS analysis. It counts as ADME, microsome. The following applies: read-out: Stability. The essentials: (§1)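 Incubation with rat liver microsomes for 180 min, run in triplicate; mean ± standard deviation reported. Parent decrease and percentage of formed metabolites were followed by LC-MS. Samples were dissolved in MeOH and separated on a C18 core-shell column at 20 °C. The gradient ran from 5 to 100% acetonitrile against water, both with 0.1% formic acid, at 500 μL/min. Detection used ESI+.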
(In general: Microsomes from liver hold many membrane-bound enzymes, among them those of drug oxidation.)
`O=C(NCCO)c1ccc2c(c1)C(=O)c1ccc(Nc3cc(NC(=O)c4cccs4)c(F)cc3F)cc1CC2`: the remaining at 3 h worked out at 66.9%.

Regarding `O=C(NCC(O)CO)c1ccc2c(c1)C(=O)c1ccc(Nc3ccc(F)c(NC(=O)C4CC4)c3)cc1CC2` (configuration not stated), the remaining at 3 h amounted to 95.2%.

As to `CNC(=O)c1ccc2c(c1)C(=O)c1ccc(Nc3ccc(F)c(NC(=O)c4ccccc4)c3)cc1CC2`, the remaining at 3 h is 65.6%.

For `CNC(=O)c1ccc2c(c1)C(=O)c1ccc(Nc3ccc(F)c(NC(=O)C4CC4)c3)cc1CC2`, the remaining at 3 h was found to be 79.5%.

As for `O=C(NCCN1CCOCC1)c1ccc2c(c1)C(=O)c1ccc(Nc3ccc(F)c(NC(=O)c4cccs4)c3)cc1CC2`, the remaining at 3 h came out at 57.1%.

On to `O=C(NCCN1CCOCC1)c1ccc2c(c1)C(=O)c1ccc(Nc3ccc(F)c(NC(=O)c4ccccc4)c3)cc1CC2` [FS-694], for which the remaining at 3 h came out at 40.6%.

As to `O=C(NCC(O)CO)c1ccc2c(c1)C(=O)c1ccc(Nc3cc(NC(=O)c4cccs4)c(F)cc3F)cc1CC2` (configuration not stated), the remaining at 3 h is 76.6%.

Turning to `CNC(=O)c1ccc2c(c1)C(=O)c1ccc(Nc3cccc(C(=O)NC4CC4)c3F)cc1CC2`, the remaining at 3 h stood at 61.6%.

Take `O=C(NCC(O)CO)c1ccc2c(c1)C(=O)c1ccc(Nc3cc(NC(=O)c4cccs4)c(F)cc3F)cc1OC2` (configuration not stated): the remaining at 3 h came out at 48.7%.

In the case of `O=C(NCCN1CCOCC1)c1ccc2c(c1)C(=O)c1ccc(Nc3cc(NC(=O)c4cccs4)c(F)cc3F)cc1CC2`, the remaining at 3 h turned out to be 66.7%.

Take `O=C(NCCN1CCOCC1)c1ccc2c(c1)C(=O)c1ccc(Nc3ccc(F)c(NC(=O)c4ccccc4)c3)cc1OC2`: the remaining at 3 h came out at 14.8%.

For another series, the system named is Liver. The series can be described thus: Drug metabolism in rat liver microsomes assessed as metabolite formation after 180 mins in presence of NADPH by LC-MS analysis. It counts as ADME, microsome. The settings on record: 3 h. The essentials: as §1
In the case of `O=C(NCC(O)CO)c1ccc2c(c1)C(=O)c1ccc(Nc3ccc(F)c(NC(=O)C4CC4)c3)cc1CC2` (configuration not stated), the Drug metabolism result is on record as “Metabolite_Notdetected”.
